Data: ChEMBL document CHEMBL4000150, “Synthesis and antitumor activity evaluation of PI3K inhibitors containing 3-substituted quinazolin-4(3H)-one moiety” (Bioorg Med Chem, 2015)

Tests used:
HCT-116 = test: Antiproliferative activity against human HCT116 cells harboring PI3CA H1047R mutant after 72 hrs by MTT assay; assay type: functional, cell-based; conditions: HCT-116, 72 h
Outline: (§1)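 Cells were grown as monolayers in DMEM + 10% FBS at 37 °C, 5% CO2, and seeded at 3000-5000/well, 24 h before dosing. They were exposed 72 h to final 10.0, 5.0, 1.0 and 0.5 μM. MTT (5 mg/mL in PBS) was then added for 4 h at 37 °C, formazan dissolved in DMSO and read at 570 nm. Three experiments in triplicate; IC50 derived from inhibition ratios.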

MCF7 = test: Antiproliferative activity against human MCF7 cells harboring PI3CA E545K mutant after 72 hrs by MTT assay; assay type: functional, cell-based; conditions: MCF7, 72 h; outline: as §1
[1] = target: PI3-kinase p110-alpha/p85-alpha (Homo sapiens, UniProt P42336); test: Inhibition of P110alpha/p85alpha (unknown origin) using L-alpha-phosphatidylinositol as substrate after 40 mins by ATP depletion assay; assay type: protein-complex assay
PI3K p110 beta/p85 alpha = PI3K p110 beta/p85 alpha (Homo sapiens, UniProt P42338); test: Inhibition of P110beta/p85alpha (unknown origin) using L-alpha-phosphatidylinositol as substrate after 40 mins by ATP depletion assay; assay type: protein-complex assay
[2] = target: PI3-kinase subunit gamma/Phosphoinositide 3-kinase regulatory subunit 5 (Homo sapiens, UniProt P48736); test: Inhibition of P110gamma/PIK3R5 (unknown origin) using L-alpha-phosphatidylinositol as substrate after 40 mins by ATP depletion assay; assay type: protein-complex assay
[3] = target: PI3-kinase p110-delta/p85-alpha (Homo sapiens, UniProt O00329); test: Inhibition of P110delta/p85alpha (unknown origin) using L-alpha-phosphatidylinositol as substrate after 40 mins by ATP depletion assay; assay type: protein-complex assay
[4] = target: Serine/threonine-protein kinase mTOR (Homo sapiens, UniProt P42345); test: Inhibition of mTOR (unknown origin) using L-alpha-phosphatidylinositol as substrate after 40 mins by ATP depletion assay
[5] = target: PI3-kinase p110-alpha/p85-alpha (Homo sapiens) (UniProt P27986+P42336); test: Ratio of BEZ235 IC50 to compound IC50 for P110alpha/p85alpha (unknown origin) using L-alpha-phosphatidylinositol as substrate after 40 mins by ATP depletion assay; assay type: protein-complex assay
CCRF S-180 [6] = test: Anticancer activity against mouse S180 cells homografted in mouse assessed as tumor growth inhibition at 20 mg/kg, po qd for 8 days measured on day 9 post dose relative to vehicle-treated control; assay type: functional; conditions: CCRF S-180, po, read-out: TGI
Outline: (§2)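 3×10^6 S-180 cells injected s.c. into mouse flank (mice 19.5 ± 1.8 g); randomized, 8 per group. Dosing began next day, oral once daily for 8 days in DMSO:PEG400:5% glucose injection (1:7:2, v/v/v); vehicle group got equal solvent volume. Mice sacrificed Day 9, tumors weighed, and tumor-weight inhibitory ratio calculated versus solvent group.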

CCRF S-180 [7] = test: Anticancer activity against mouse S180 cells homografted in mouse assessed as tumor growth inhibition at 40 mg/kg, po qd for 8 days measured on day 9 post dose relative to vehicle-treated control; assay type: functional; conditions: CCRF S-180, po, read-out: TGI; outline: as §2
Mus musculus = test: Toxicity in mouse S180 cells homografted mouse assessed as reduction of body weight at 20 to 40 mg/kg, po qd for 8 days; assay type: organism-based; conditions: in vivo, 192 h
Outline: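 S-180 sarcoma-bearing mice (3×10^6 cells s.c., flank; 8 per group) given oral doses once daily for 8 days in DMSO:PEG400:5% glucose injection (1:7:2, v/v/v), starting the day after implantation; solvent-only group as control. Body weight recorded daily through sacrifice on Day 9.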

Chain of PI3-kinase subunit gamma/Phosphoinositide 3-kinase regulatory subunit 5 (P48736 whole entry): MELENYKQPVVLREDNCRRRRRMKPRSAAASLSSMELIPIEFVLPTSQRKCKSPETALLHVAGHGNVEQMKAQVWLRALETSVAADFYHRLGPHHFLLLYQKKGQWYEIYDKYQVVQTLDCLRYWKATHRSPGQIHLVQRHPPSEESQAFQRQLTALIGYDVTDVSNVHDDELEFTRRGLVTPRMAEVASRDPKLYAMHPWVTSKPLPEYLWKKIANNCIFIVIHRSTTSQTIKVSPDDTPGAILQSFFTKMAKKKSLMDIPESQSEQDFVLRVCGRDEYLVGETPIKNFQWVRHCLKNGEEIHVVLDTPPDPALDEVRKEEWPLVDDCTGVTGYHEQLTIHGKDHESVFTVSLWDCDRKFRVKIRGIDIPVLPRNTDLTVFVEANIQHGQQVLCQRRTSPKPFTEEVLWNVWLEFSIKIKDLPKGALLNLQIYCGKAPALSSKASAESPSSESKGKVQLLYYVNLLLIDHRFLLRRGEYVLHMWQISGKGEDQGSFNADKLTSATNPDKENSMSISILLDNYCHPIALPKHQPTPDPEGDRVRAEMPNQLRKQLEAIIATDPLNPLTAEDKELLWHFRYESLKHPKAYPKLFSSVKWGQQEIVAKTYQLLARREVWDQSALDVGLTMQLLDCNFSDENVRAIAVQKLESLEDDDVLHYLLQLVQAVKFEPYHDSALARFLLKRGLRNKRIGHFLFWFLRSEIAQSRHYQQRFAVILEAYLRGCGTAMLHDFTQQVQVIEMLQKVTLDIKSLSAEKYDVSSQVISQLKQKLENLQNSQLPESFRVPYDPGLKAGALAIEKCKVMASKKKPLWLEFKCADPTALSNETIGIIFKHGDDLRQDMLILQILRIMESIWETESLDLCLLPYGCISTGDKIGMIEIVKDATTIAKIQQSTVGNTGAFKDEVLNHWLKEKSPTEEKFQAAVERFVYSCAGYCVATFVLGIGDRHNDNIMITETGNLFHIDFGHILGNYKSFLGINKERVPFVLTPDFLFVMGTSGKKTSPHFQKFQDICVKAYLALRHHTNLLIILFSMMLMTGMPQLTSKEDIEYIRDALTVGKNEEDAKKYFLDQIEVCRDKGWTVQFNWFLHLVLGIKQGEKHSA
Chain of PI3-kinase subunit gamma/Phosphoinositide 3-kinase regulatory subunit 5 (Q8WYR1 whole entry, further chain): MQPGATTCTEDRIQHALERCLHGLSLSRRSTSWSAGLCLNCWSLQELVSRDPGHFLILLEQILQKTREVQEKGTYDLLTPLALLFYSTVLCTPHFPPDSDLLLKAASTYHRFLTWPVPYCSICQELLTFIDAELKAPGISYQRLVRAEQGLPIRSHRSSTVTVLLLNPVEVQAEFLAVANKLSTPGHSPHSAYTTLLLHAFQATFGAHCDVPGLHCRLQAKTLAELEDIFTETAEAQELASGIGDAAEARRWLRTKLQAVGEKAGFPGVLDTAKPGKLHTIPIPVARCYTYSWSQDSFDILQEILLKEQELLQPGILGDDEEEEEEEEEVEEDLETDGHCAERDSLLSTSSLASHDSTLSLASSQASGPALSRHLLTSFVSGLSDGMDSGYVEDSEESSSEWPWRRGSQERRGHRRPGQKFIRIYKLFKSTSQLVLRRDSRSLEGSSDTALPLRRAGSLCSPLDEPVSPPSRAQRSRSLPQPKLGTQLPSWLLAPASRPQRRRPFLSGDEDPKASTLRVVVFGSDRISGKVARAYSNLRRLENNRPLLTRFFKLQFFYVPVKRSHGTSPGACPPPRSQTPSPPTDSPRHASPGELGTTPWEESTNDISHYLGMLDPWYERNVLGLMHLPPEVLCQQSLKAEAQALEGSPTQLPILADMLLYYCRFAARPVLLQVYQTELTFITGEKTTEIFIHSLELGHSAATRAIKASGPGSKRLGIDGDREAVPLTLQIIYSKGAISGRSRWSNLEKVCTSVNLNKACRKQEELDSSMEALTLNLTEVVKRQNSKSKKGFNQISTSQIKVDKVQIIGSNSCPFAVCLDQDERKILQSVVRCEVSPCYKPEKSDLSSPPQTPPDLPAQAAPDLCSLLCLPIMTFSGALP
Chain of PI3-kinase p110-delta/p85-alpha (P27986 whole entry): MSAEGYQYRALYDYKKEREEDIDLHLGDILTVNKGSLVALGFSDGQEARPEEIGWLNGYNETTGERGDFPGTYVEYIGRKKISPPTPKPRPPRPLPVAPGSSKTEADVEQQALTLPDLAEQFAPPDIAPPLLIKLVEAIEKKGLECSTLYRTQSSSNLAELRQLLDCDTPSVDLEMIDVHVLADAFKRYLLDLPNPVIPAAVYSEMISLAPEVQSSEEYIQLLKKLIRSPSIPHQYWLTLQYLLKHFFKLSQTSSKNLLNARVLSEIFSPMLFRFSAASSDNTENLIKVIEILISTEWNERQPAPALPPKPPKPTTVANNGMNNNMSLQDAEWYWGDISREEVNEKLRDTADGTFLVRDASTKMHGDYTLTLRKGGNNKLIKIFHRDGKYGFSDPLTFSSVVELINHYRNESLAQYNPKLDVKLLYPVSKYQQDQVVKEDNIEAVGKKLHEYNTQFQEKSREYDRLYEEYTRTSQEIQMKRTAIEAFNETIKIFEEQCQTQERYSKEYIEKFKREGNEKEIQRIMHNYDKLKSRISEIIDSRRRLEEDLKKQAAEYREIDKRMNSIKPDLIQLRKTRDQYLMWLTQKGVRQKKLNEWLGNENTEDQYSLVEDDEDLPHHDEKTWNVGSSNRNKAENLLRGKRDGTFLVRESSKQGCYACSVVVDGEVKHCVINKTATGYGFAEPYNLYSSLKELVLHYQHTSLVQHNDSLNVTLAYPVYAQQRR
Chain of PI3-kinase p110-delta/p85-alpha (O00329 whole entry): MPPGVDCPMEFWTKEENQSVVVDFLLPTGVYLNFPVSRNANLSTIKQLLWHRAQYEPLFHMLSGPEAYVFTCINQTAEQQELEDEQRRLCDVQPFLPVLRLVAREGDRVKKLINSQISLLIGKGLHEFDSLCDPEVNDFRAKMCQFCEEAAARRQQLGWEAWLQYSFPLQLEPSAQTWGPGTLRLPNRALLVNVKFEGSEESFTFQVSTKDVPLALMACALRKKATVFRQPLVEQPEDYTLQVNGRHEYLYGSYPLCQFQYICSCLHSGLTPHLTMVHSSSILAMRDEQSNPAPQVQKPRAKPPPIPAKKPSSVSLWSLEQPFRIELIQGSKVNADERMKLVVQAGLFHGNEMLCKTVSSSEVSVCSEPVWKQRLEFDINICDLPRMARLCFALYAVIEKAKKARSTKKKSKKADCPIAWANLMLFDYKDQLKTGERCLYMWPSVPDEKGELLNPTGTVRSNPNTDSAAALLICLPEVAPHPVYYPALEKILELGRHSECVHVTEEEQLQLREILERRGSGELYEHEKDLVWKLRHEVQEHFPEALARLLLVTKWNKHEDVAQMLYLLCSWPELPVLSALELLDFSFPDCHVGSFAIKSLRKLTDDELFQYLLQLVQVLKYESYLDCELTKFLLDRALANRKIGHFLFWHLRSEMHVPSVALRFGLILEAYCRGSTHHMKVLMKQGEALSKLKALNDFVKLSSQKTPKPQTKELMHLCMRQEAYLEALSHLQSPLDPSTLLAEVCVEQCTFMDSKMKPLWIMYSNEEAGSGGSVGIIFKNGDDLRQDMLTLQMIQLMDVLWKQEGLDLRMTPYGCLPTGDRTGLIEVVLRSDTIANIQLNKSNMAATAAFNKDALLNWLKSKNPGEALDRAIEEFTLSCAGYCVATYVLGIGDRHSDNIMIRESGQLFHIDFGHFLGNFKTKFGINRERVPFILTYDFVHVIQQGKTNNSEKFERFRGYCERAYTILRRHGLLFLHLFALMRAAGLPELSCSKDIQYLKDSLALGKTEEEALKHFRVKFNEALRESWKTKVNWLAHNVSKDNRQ
Chain of PI3K p110 beta/p85 alpha (P27986 whole entry): as the sequence (P27986 whole entry) above
Chain of PI3K p110 beta/p85 alpha (P42338 whole entry): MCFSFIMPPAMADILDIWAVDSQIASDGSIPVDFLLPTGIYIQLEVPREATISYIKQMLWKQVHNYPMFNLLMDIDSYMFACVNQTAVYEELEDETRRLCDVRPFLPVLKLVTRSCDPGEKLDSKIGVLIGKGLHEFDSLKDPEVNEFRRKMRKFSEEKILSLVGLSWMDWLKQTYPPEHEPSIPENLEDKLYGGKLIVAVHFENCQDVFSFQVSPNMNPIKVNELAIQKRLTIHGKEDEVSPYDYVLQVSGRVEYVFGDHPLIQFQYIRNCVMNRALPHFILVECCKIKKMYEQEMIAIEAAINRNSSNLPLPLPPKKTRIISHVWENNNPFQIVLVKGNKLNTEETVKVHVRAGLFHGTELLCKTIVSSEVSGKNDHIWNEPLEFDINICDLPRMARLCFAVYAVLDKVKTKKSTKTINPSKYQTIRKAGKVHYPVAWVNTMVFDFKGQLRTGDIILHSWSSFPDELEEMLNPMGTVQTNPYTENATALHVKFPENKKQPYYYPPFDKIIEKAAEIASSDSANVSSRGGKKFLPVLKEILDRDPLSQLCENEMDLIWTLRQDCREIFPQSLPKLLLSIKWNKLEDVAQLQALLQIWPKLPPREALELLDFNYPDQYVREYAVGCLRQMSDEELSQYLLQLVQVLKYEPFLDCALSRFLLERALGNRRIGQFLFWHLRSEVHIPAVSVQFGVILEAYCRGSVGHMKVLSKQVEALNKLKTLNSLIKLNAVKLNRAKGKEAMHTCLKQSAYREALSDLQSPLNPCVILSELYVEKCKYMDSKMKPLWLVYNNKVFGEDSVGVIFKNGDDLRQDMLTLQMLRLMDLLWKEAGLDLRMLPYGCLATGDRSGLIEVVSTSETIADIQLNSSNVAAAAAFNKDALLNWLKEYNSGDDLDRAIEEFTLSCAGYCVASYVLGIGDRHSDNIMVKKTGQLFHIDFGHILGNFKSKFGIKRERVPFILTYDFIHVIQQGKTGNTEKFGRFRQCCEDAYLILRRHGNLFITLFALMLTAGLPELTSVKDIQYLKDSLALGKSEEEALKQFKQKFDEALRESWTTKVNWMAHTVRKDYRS

| Structure (SMILES) | IC50 (HCT-116) | IC50 (MCF7) | also measured |
| --- | --- | --- | --- |
| COc1ncc(-c2ccc3ncn(C4CCN(C(C)=O)CC4)c(=O)c3c2)cc1NS(=O)(=O)c1ccc(F)cc1 | 1300 nM | 2630 nM |  |
| COc1ncc(-c2ccc3ncn(Cc4cccnc4)c(=O)c3c2)cc1NS(=O)(=O)c1ccc(F)cc1 | 1290 nM | 1780 nM |  |
| COc1ncc(-c2ccc3ncn([C@@H]4CCN(CC5CC5)C4)c(=O)c3c2)cc1NS(=O)(=O)c1ccc(F)cc1 | 4880 nM | 2030 nM |  |
| COc1ncc(-c2ccc3ncn([C@@H]4CCN(C(C)=O)C4)c(=O)c3c2)cc1NS(=O)(=O)c1ccc(F)cc1 | 4720 nM | 2450 nM |  |
| CCN(CC)CCn1cnc2ccc(-c3cnc(OC)c(NS(=O)(=O)c4ccc(F)cc4F)c3)cc2c1=O | 1030 nM | 2590 nM |  |
| COc1ncc(-c2ccc3ncn(CCN4CCCCC4)c(=O)c3c2)cc1NS(=O)(=O)c1ccc(F)cc1 | 2750 nM | 2950 nM |  |
| COc1ncc(-c2ccc3ncn(CCN4CCOCC4)c(=O)c3c2)cc1NS(=O)(=O)c1ccc(C)cc1 | 1350 nM | 3480 nM |  |
| COc1ncc(-c2ccc3ncn([C@H]4CCN(C(=O)C5CC5)C4)c(=O)c3c2)cc1NS(=O)(=O)c1ccc(F)cc1 | 710 nM | 2360 nM | IC50 [1]: 7.3 nM; IC50 (PI3K p110 beta/p85 alpha): 209 nM; IC50 [2]: 116 nM; IC50 [3]: 106 nM; IC50 [4]: 208 nM; Ratio IC50 [5]: 10; inhibition in vivo at 20 mg/kg (CCRF S-180 [6]): 34.5%; inhibition in vivo at 40 mg/kg (CCRF S-180 [7]): 58%; Activity (Mus musculus): Toxic |
| COc1ncc(-c2ccc3ncn(Cc4ccccc4)c(=O)c3c2)cc1NS(=O)(=O)c1ccc(F)cc1 | 4740 nM | 5900 nM |  |
| COc1ncc(-c2ccc3ncn(CCN4CCN(C)CC4)c(=O)c3c2)cc1NS(=O)(=O)c1ccc(F)cc1 | 1450 nM | 3000 nM |  |
| COc1ncc(-c2ccc3ncn([C@H]4CCN(C(C)=O)C4)c(=O)c3c2)cc1NS(=O)(=O)c1ccc(F)cc1 | 1250 nM | 2520 nM |  |
| COc1ncc(-c2ccc3ncn(CCN(C)C)c(=O)c3c2)cc1NS(=O)(=O)c1ccc(F)cc1 | 2690 nM | 3720 nM |  |
| COc1ncc(-c2ccc3ncn(C4CCN(C(=O)C5CC5)CC4)c(=O)c3c2)cc1NS(=O)(=O)c1ccc(F)cc1 | 1350 nM | 2730 nM |  |
| COc1ncc(-c2ccc3ncn([C@H]4CCN(CC5CC5)C4)c(=O)c3c2)cc1NS(=O)(=O)c1ccc(F)cc1 | 670 nM | 1030 nM | IC50 [1]: 6.7 nM; IC50 (PI3K p110 beta/p85 alpha): 24 nM; IC50 [2]: 181 nM; IC50 [3]: 21 nM; IC50 [4]: 114 nM; Ratio IC50 [5]: 10 |
| COc1ncc(-c2ccc3ncn(-c4ccc(CN5CCOCC5)cc4)c(=O)c3c2)cc1NS(=O)(=O)c1ccc(F)cc1 | 1420 nM | 3490 nM |  |
| COc1ncc(-c2ccc3ncn([C@@H]4CCN(C(=O)C5CC5)C4)c(=O)c3c2)cc1NS(=O)(=O)c1ccc(F)cc1 | 6090 nM | 2260 nM |  |

| Structure (SMILES) | IC50 (HCT-116) | IC50 (MCF7) | also measured |
| --- | --- | --- | --- |
| COc1ncc(-c2ccc3ncn([C@H]4CCN(C(=O)C5CCOCC5)C4)c(=O)c3c2)cc1NS(=O)(=O)c1ccc(F)cc1 | 600 nM | 1620 nM |  |
| CCN(CC)CCn1cnc2ccc(-c3cnc(OC)c(NS(=O)(=O)c4ccc(F)cc4)c3)cc2c1=O | 1200 nM | 2340 nM |  |
| COc1ncc(-c2ccc3ncn(CCN4CCOCC4)c(=O)c3c2)cc1NS(=O)(=O)c1ccc(Cl)cc1 | 2020 nM | 4140 nM |  |
| COc1ncc(-c2ccc3ncn([C@H]4CCNC4)c(=O)c3c2)cc1NS(=O)(=O)c1ccc(F)cc1 | 1460 nM | 2770 nM |  |
| COc1ncc(-c2ccc3ncn(C4CCNCC4)c(=O)c3c2)cc1NS(=O)(=O)c1ccc(F)cc1 | 1150 nM | 1670 nM |  |
| COc1ncc(-c2ccc3ncn(C4CCN(C(=O)C5CCOCC5)CC4)c(=O)c3c2)cc1NS(=O)(=O)c1ccc(F)cc1 | 960 nM | 2900 nM |  |
| CCCCn1cnc2ccc(-c3cnc(OC)c(NS(=O)(=O)c4ccc(F)cc4)c3)cc2c1=O | 4060 nM | 3930 nM |  |
| COc1ncc(-c2ccc3ncn([C@H]4CCN(C(=O)OC(C)(C)C)C4)c(=O)c3c2)cc1NS(=O)(=O)c1ccc(F)cc1 | 660 nM | 2730 nM |  |
| COc1ncc(-c2ccc3ncn(C4CCN(C(=O)OC(C)(C)C)CC4)c(=O)c3c2)cc1NS(=O)(=O)c1ccc(F)cc1 | 1530 nM | 4360 nM |  |
| COc1ccc(Cn2cnc3ccc(-c4cnc(OC)c(NS(=O)(=O)c5ccc(F)cc5)c4)cc3c2=O)cc1 | 2800 nM | 3340 nM |  |
| COc1ncc(-c2ccc3ncn(CCN4CCOCC4)c(=O)c3c2)cc1NS(=O)(=O)c1ccc(F)cc1 | 1820 nM | 3200 nM |  |
| COc1ncc(-c2ccc3ncn(C4CCN(CC5CC5)CC4)c(=O)c3c2)cc1NS(=O)(=O)c1ccc(F)cc1 | 1220 nM | 2260 nM |  |
| COc1ncc(-c2ccc3ncn(-c4ccc(CN5CCN(C)CC5)cc4)c(=O)c3c2)cc1NS(=O)(=O)c1ccc(F)cc1 | 1250 nM | 4600 nM |  |
| Cn1c(=O)n(-c2ccc(C(C)(C)C#N)cc2)c2c3cc(-c4cnc5ccccc5c4)ccc3ncc21 [DACTOLISIB] | 560 nM | 1090 nM |  |
| COc1ncc(-c2ccc3ncn(Cc4ccncc4)c(=O)c3c2)cc1NS(=O)(=O)c1ccc(F)cc1 | 2950 nM | 1840 nM |  |
| COc1ncc(-c2ccc3ncn(CCN4CCCC4)c(=O)c3c2)cc1NS(=O)(=O)c1ccc(F)cc1 | 2640 nM | 3820 nM |  |
